We go through one substance from ChEMBL document CHEMBL1151458, “Comparative analysis of the bactericidal activities of amphibian peptide analogues against multidrug-resistant nosocomial bacterial strains” (2008).

Assay [1] has as its system Pseudomonas aeruginosa. Nature of the assay: Bactericidal activity against Pseudomonas aeruginosa isolate 2 with AMP-CFZ-CIP-CTX-CXM-GEN-LVX-IPM-MEM-SXT-TET resistance phenotype assessed as concentration required for >= 3 log10 CFU/ml reduction in viable bacteria in sodium phosphate buffer at pH 7.4 after 1.5 hrs by liquid microdilution assay. It counts as functional. In short, it runs like this: (§1)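 Clinical multidrug-resistant isolates grown to mid-log in tryptone soy broth and stored frozen. Exponential cells resuspended in 10 mM sodium phosphate buffer, pH 7.4, at 1 × 10^7 CFU/ml; 10 μl incubated with graded peptide concentrations in 100 μl at 37°C for 1.5 h. Plated on tryptone soy agar, CFU read after 24 h at 37°C. Peptide stocks in 20% ethanol.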

The subject of assay [2] is Pseudomonas aeruginosa. Description: Bactericidal activity against Pseudomonas aeruginosa isolate 3 with AMP-CFZ-CTX-CIP-GEN-IPM-LVX-SXT-TET-TOB resistance phenotype assessed as concentration required for >= 3 log10 CFU/ml reduction in viable bacteria in sodium phosphate buffer at pH 7.4 after 1.5 hrs by liquid microdilution assay. The assay is classed as functional. In outline:
as §1

Assay [3] concerns Staphylococcus aureus. Nature of the assay: Bactericidal activity against Staphylococcus aureus isolate 1 with AMC-AMP-CIP-ERY-GEN-OXA-RIF resistance phenotype assessed as concentration required for >= 3 log10 CFU/ml reduction in viable bacteria in 20% heat-inactivated human serum after 1.5 hrs by liquid microdilution assay. It counts as functional. In short, it runs like this:
(§2)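 The buffer microdilution kill assay (1 × 10^7 CFU/ml mid-log cells, 10 μl in 100 μl, 37°C, 1.5 h, CFU on tryptone soy agar after 24 h) with serum added to 20% or 40% final. Serum was pooled from five healthy donors, clotted at room temperature, spun at 300 × g and heat-inactivated at 56°C for 30 min.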

Assay [4] deals with Stenotrophomonas maltophilia. Nature of the assay: Bactericidal activity against Stenotrophomonas maltophilia isolate 2 with AMK-CIP-CTX-IPM-MEM-SAM-TZP resistance phenotype assessed as concentration required for >= 3 log10 CFU/ml reduction in viable bacteria in 20% heat-inactivated human serum after 1.5 hrs by liquid microdilution assay. It counts as functional. In short, it runs like this: as §2

Assay [5] has as its system Acinetobacter baumannii. Nature of the assay: Bactericidal activity against Acinetobacter baumannii isolate 3 with AMP-AMC-CFZ-CIP-IPM-SXT-TET-TOB resistance phenotype assessed as concentration required for >= 3 log10 CFU/ml reduction in viable bacteria in 40% heat-inactivated human serum after 1.5 hrs by liquid microdilution assay. It counts as functional. In short, it runs like this: as §2

Assay [6] deals with Pseudomonas aeruginosa. Description: Bactericidal activity against Pseudomonas aeruginosa isolate 1 with AMP-CFZ-CIP-CTX-CXM-GEN-LVX-SXT-TET resistance phenotype assessed as concentration required for >= 3 log10 CFU/ml reduction in viable bacteria in 40% heat-inactivated human serum after 1.5 hrs by liquid microdilution assay. It counts as functional. In short, it runs like this:
as §2

For assay [7], the system named is Enterococcus faecium. Description: Antimicrobial activity against Enterococcus faecium isolate 3 with AMP-CIP-CTX-ERY-GEN-LVX-SXT-TEC-VAN resistance phenotype at twofold the bactericidal concentration within 30 mins. The assay is classed as functional, organism-based. In short, it runs like this: (§3)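 Time-kill in 10 mM sodium phosphate buffer, pH 7.4: 1 × 10^7 CFU/ml mid-log clinical isolate (10 μl) exposed at 37°C to peptide at the 1.5-h bactericidal concentration or twofold that, in 100 μl. Samples taken from 2 min onward, plated on tryptone soy agar, CFU counted after 24 h at 37°C. Killing taken as ≥3 log10 CFU/ml drop.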

Assay [8] has as its system Staphylococcus aureus. Description: Antimicrobial activity against Staphylococcus aureus isolate 1 with AMC-AMP-CIP-ERY-GEN-OXA-RIF resistance phenotype at twofold the bactericidal concentration within 30 mins. It counts as functional, organism-based. In outline:
as §3

For assay [9], the system named is Stenotrophomonas maltophilia. Nature of the assay: Antimicrobial activity against Stenotrophomonas maltophilia isolate 2 with AMK-CIP-CTX-IPM-MEM-SAM-TZP resistance phenotype assessed as assessed as time to kill at twofold bactericidal concentration. The assay is classed as functional. In short, it runs like this:
as §3

Assay [10] has as its system Acinetobacter baumannii. Nature of the assay: Antimicrobial activity against Acinetobacter baumannii isolate 3 with AMP-AMC-CFZ-CIP-IPM-SXT-TET-TOB resistance phenotype assessed as time to kill at bactericidal concentration. The assay is classed as functional. In outline: as §3
The subject of assay [11] is Pseudomonas aeruginosa. Description: Antimicrobial activity against Pseudomonas aeruginosa isolate 1 with AMP-CFZ-CIP-CTX-CXM-GEN-LVX-SXT-TET resistance phenotype at bactericidal concentration after 30 mins by time kill assay. The assay is classed as functional, organism-based. In short, it runs like this: as §3
The test system of assay [12] is Pseudomonas aeruginosa. Nature of the assay: Antimicrobial activity against Pseudomonas aeruginosa isolate 1 with AMP-CFZ-CIP-CTX-CXM-GEN-LVX-SXT-TET resistance phenotype at twofold bactericidal concentration after 10 to 30 mins by time kill assay. It counts as functional, organism-based. In outline: as §3
Assay [13] deals with Enterococcus faecium. Description: Bactericidal activity against Enterococcus faecium isolate 6 with AMP-AMC-CLI-CRO-CTX-CIP-ERY-GEN-KAN-LVX-SXT-VAN resistance phenotype assessed as concentration required for >= 3 log10 CFU/ml reduction in viable bacteria in sodium phosphate buffer at pH 7.4 after 1.5 hrs by liquid microdilution assay. The assay is classed as functional. In short, it runs like this: as §1

The test system of assay [14] is Staphylococcus aureus. Description: Bactericidal activity against Staphylococcus aureus isolate 1 with AMC-AMP-CIP-ERY-GEN-OXA-RIF resistance phenotype assessed as concentration required for >= 3 log10 CFU/ml reduction in viable bacteria in sodium phosphate buffer at pH 7.4 after 1.5 hrs by liquid microdilution assay. The assay is classed as functional. In outline:
as §1

Assay [15] deals with Staphylococcus aureus. Nature of the assay: Bactericidal activity against Staphylococcus aureus isolate 2 with AMC-AMP-CIP-ERY-GEN-LVX-OXA-RIF-TET resistance phenotype assessed as concentration required for >= 3 log10 CFU/ml reduction in viable bacteria in sodium phosphate buffer at pH 7.4 after 1.5 hrs by liquid microdilution assay. It counts as functional. In outline:
as §1

The subject of assay [16] is Staphylococcus aureus. Description: Bactericidal activity against Staphylococcus aureus isolate 3 with AMC-AMP-CIP-ERY-GEN-LVX-OXA resistance phenotype assessed as concentration required for >= 3 log10 CFU/ml reduction in viable bacteria in sodium phosphate buffer at pH 7.4 after 1.5 hrs by liquid microdilution assay. The assay is classed as functional. In outline: as §1

Assay [17] deals with Stenotrophomonas maltophilia. Nature of the assay: Bactericidal activity against Stenotrophomonas maltophilia isolate 1 with AMK-CIP-CTX-IPM-MEM-SAM-TZP resistance phenotype assessed as concentration required for >= 3 log10 CFU/ml reduction in viable bacteria in sodium phosphate buffer at pH 7.4 after 1.5 hrs by liquid microdilution assay. The assay is classed as functional. In outline: as §1

The subject of assay [18] is Stenotrophomonas maltophilia. Nature of the assay: Bactericidal activity against Stenotrophomonas maltophilia isolate 2 with AMK-CIP-CTX-IPM-MEM-SAM-TZP resistance phenotype assessed as concentration required for >= 3 log10 CFU/ml reduction in viable bacteria in sodium phosphate buffer at pH 7.4 after 1.5 hrs by liquid microdilution assay. The assay is classed as functional. In outline: as §1

The subject of assay [19] is Stenotrophomonas maltophilia. Nature of the assay: Bactericidal activity against Stenotrophomonas maltophilia isolate 4 with AMK-CAZ-CIP-FEP-IPM-SAM-TZP resistance phenotype assessed as concentration required for >= 3 log10 CFU/ml reduction in viable bacteria in sodium phosphate buffer at pH 7.4 after 1.5 hrs by liquid microdilution assay. The assay is classed as functional. In outline:
as §1

The subject of assay [20] is Acinetobacter baumannii. Description: Bactericidal activity against Acinetobacter baumannii isolate 1 with AMP-AMC-CFZ-CIP-IPM-LVX-PIP-SXT-TET resistance phenotype assessed as concentration required for >= 3 log10 CFU/ml reduction in viable bacteria in sodium phosphate buffer at pH 7.4 after 1.5 hrs by liquid microdilution assay. It counts as functional. In short, it runs like this: as §1

Assay [21] relates to Acinetobacter baumannii. Nature of the assay: Bactericidal activity against Acinetobacter baumannii isolate 2 with AMP-CFZ-CIP-LVX-PIP-SXT resistance phenotype assessed as concentration required for >= 3 log10 CFU/ml reduction in viable bacteria in sodium phosphate buffer at pH 7.4 after 1.5 hrs by liquid microdilution assay. The assay is classed as functional. In short, it runs like this:
as §1

The source made the active and inactive calls. No cut-off for these calls is given here.

With H-GIFSKLAGKKLKNLLISG-NH2, the Activity in the assay with Pseudomonas aeruginosa [1] was determined as 1 µM; in the assay with Pseudomonas aeruginosa [2], 0.5 µM; in the assay on Staphylococcus aureus [3], 64 µM; in [4], 8 µM; in the assay with Acinetobacter baumannii [5], 32 µM; in the assay on Pseudomonas aeruginosa [6], 128 µM. The Activity is 2 µM in the assay on Enterococcus faecium [13]; 32 µM in the assay on Staphylococcus aureus [14]; 16 µM with Staphylococcus aureus [15]; 8 µM with Staphylococcus aureus [16]; 0.5 µM in [17]; 0.5 µM in assay [18]. Besides, the Activity (in [19]; with Acinetobacter baumannii [20]; with Acinetobacter baumannii [21]) was 0.5 µM in each case. Moreover, the result with Enterococcus faecium [7], in the assay with Staphylococcus aureus [8] and in the assay on Pseudomonas aeruginosa [11] was inactive. Besides, the Time (in assay [9]; with Acinetobacter baumannii [10]) was 2 min in each case. Besides, the result in the assay with Pseudomonas aeruginosa [12] was Active.
